Most compounds without a hit are left out; they make up all but 1.5% or so of the library.
EBI2 antag: antagonists of human EBI2 receptor. inhibition, % at 5 µM. AID 651636. EBI2 beta-arrestin recruitment, luminescence, 7a,25-OHC stimulated. P32249. hit rate 0.81% among 360,000; in the data active = inhibition above about 38%;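 also: enzyme fragment complementation signal reports receptor beta-arrestin coupling in cells; 0% = agonist plus DMSO wells and 100% = wells without agonist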
APJ antagonist: antagonists of human APJ apelin receptor | P35414 | CHO-K1 APJ beta-arrestin complementation, luminescence | inhibition, % at 20 µM | hit rate 0.32% among 330,000;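 active = inhibition above about 40% at 20 µM, limit read from the data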;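 also: cells challenged with 10 nM apelin-13 agonist together with compound; plate controls were apelin-13 plus DMSO wells for no effect and DMSO wells lacking apelin-13 for full effect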
CXCR6 block: blocks human CXCR6 beta-arrestin recruitment. O00574. CHO-K1 PathHunter CXCR6 beta-arrestin, luminescence. inhibition, % at 20 µM. hit rate 0.36% among 360,000. AID 602244; in the data active = inhibition above about 34%, passing the limit was not always enough;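 also: antagonist mode with CXCL16 agonist at 10 nM final; 0% = 10 nM CXCL16 with DMSO and 100% = unstimulated wells without agonist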
Target sequence (O00574 whole entry, looked up): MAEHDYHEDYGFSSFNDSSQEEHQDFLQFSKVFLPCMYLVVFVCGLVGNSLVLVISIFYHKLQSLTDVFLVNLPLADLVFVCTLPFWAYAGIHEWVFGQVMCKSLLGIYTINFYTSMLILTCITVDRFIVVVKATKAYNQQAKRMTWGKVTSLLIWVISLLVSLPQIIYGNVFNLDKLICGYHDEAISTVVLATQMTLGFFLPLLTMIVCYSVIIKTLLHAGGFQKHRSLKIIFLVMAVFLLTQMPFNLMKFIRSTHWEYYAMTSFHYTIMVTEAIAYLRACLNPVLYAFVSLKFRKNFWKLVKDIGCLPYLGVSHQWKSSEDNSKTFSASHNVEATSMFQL
CCR6 antag: CCR6 (human) receptor antagonism | CHO-K1 CCR6 PathHunter beta-arrestin, luminescence, CCL20-stimulated | hit rate 0.49% among 340,000 | AID 493098 | P51684 | inhibition, % at 20 µM;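 active = compounds whose inhibition of the agonist-driven luminescence signal at 20 µM reaches about 50%, limit read from the data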;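 also: cells stimulated with CCL20 at 14 nM final; plate controls were DMSO with CCL20 for no effect and DMSO without agonist for full effect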
APJ ag: APJ receptor agonism. CHO-K1 APJ PathHunter beta-arrestin, luminescence; 0% DMSO wells, 100% apelin. activation, % at 20 µM. hit rate 0.11% among 330,000. AID 2520;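 active = activation more than six SD over the plate average, tested at 20 µM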;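 also: 0% = DMSO alone and 100% = apelin-13 at 10 nM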
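Test system: CHO-K1 APJ beta-arrestin complementation cell line | Compound: Single test compound dose, 20 µM final, 1% DMSO | Incubation: Compound 90 min 25 °C, reagent 1 h | Measured by: beta-gal luminescence | Read-out basis: APJ–arrestin association signal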
* marks the source's active call; other numbers are inactive results; . = no result shown.

SMILES | EBI2 antag | APJ antagonist | CXCR6 block | CCR6 antag | APJ ag
CCN1/C(=C\C=C2\C(=O)N(C)C(=S)N2C)Sc2ccccc21 | 21 | 13 | 23 | 38 | 19*
O=C1CNC(=S)N1c1nc(-c2ccccc2)cs1 | -12 | 3 | 19 | 30 | -4
CCOC(=O)CSC1=NC(=O)/C(=C/c2ccc(Br)cc2)S1 | -3 | 13 | 22 | 59* | -5
Cc1ccccc1C(=O)N1CCC(C(=O)N2CCN(c3ncccn3)CC2)CC1 | -2 | -7 | 1 | -5 | -4
COc1ccc(-c2csc(NC(=O)CSc3nc(C)nc4sc(C(=O)O)c(C)c34)n2)cc1 | 2 | 6 | 3 | 18 | -3
Cc1cccc2c1N(CCCOc1ccc(C(C)(C)C)cc1)C(=O)C2=O | 4 | 21 | 24 | 51* | -14
Cc1cccc2c1-c1sc(C(=O)Nc3ccccc3N3CCN(C)CC3)cc1CO2 | 7 | 15 | 2 | 20 | -3
CNC(=S)Nc1cccc(C(=O)OC)c1 | -4 | 15 | -5 | 1 | -3
Oc1ccc(CN2CCc3ccccc3C2)c2cccnc12 | 67* | 21 | 27 | 44 | -6
CCn1c(O)c(N=Nc2ccc3ccccc3n2)c2ccccc21 | 29 | 13 | 4 | 13 | -2
CC(=O)OC[C@]12CC[C@H]3[C@@](C)(CC[C@H]4C(C)(C)CCC[C@]34C)[C@@H]1CC(C1=CC(=O)OC1O)O2 (some centres undefined) | 87* | . | 39 | . | .
O=[N+]([O-])c1ccc(/C=N/N=C/c2ccc([N+](=O)[O-])o2)o1 | -7 | . | 37 | 61* | .
COc1ccc(CN2CN(c3ccc(Cl)cc3)C(=O)N(n3cnnc3)C2)cc1 | -4 | 24 | 44* | -16 | -5
O=C1C=C(c2cc(F)ccc2F)C[C@@H](c2ccc(Cl)cc2)C1 | 29 | 6 | -5 | 22 | -4
Cc1c(N/N=C(\C#N)C(=O)c2ccc(Cl)cc2)c(=O)n(-c2ccccc2)n1C | 14 | . | 77* | 81* | .
CCOC(=O)SC1=N/C(=C\c2ccc(N(C)C)cc2)C(=O)S1 | -24 | 22 | 20 | 51* | -8
COc1ccc(Cn2c(/C=C/c3ccccc3)nc3ccccc32)cc1 | 42* | 9 | 31 | 18 | -2
Cc1cccc(CCNC(=O)C2CC(O)CN2C(=O)Nc2ccccc2)c1 (centres undefined) | 2 | . | 17 | . | .
CC(C)[C@H](NC(=O)OC(C)(C)C)c1cc(C(=O)N[C@@H](C)c2ccccc2)c(N)s1 | 2 | . | . | . | .
COc1ccc(C(=O)/C=C/c2ccc(OC3CSC3)cc2)cc1OC | 21 | 4 | 4 | 17 | 0
CCCCCn1c(N)c(C#N)c2nc3ccccc3nc21 | -7 | 8 | 9 | 13 | -3
CCN1/C(=c2/s/c(=C3/C(=O)N(c4ccccc4)N=C3C)n(CC)c2=O)C=Cc2ccccc21 | -1 | 11 | 10 | 52* | -2
Cc1ccc(C(=O)CNc2ccc(C)cc2C)cc1 | 2 | 11 | 31 | 79* | -9
CCOc1ccc2nc(COC(=O)c3cccs3)c(C(C)=O)[n+]([O-])c2c1 | 14 | 5 | 0 | 13 | 2
COc1ccc(S(=O)(=O)N2CCN(CC(O)COc3ccc(C#N)cc3)CC2)cc1OC (centres undefined) | 13 | 4 | -10 | -6 | -3
SMILES | EBI2 antag | APJ antagonist | CXCR6 block | CCR6 antag | APJ ag
Cc1cc(N2C(=O)C=CC2=O)c([N+](=O)[O-])cc1C | 8 | 17 | 85* | . | -3
COc1ccc(NC(=O)/C(Cl)=C(/Cl)S(=O)(=O)Cc2ccc(C)cc2)cn1 | 70* | . | 48* | 57* | .
N#Cc1ccc(Nc2nc(-c3ccccc3)cs2)cc1 | 27 | . | -15 | . | .
CC(=O)Nc1ccc(C(=O)COC(=O)C2CC2C)c(F)c1 (centres undefined) | 10 | 21 | -1 | -5 | -6
O=C(NC1CCCCC1)C(c1cccc2ccccc12)n1c(=O)c(-c2ccco2)nc2ccccc21 (centres undefined) | 7 | . | . | . | .
OC[C@@H]1CN(Cc2ccncc2)C[C@H](n2cnc3c(NC4CC4)ncnc32)O1 | 10 | . | -2 | . | .
O=C(NCC(c1cccs1)N1CCOCC1)C1CCN(S(=O)(=O)c2ccccc2C(F)(F)F)CC1 (centres undefined) | 11 | -11 | 0 | 18 | -5
CCOc1ccccc1C(=O)N/N=C/c1cccc2cccnc12 | -13 | -13 | -5 | -13 | 5
Cc1ccc2ccc(C(Nc3cccc(C(F)(F)F)c3)c3cccnc3)c(O)c2n1 (centres undefined) | 19 | 21 | 40* | 53* | -6
CSc1ccccc1C(=O)OCC(=O)Nc1ccc(N2CCOCC2)cc1 | -8 | 5 | -2 | 12 | -2
COc1ccc2sc(-c3ccccc3OC)c(-c3ccc(OCCN(C)C)cc3)c2c1 | -2 | . | -3 | 52* | .
O=[N+]([O-])c1cc([N+](=O)[O-])c2cc3ccccc3nc2c1 | 70* | 16 | 41* | 45 | -2
Cc1ccc(P(=O)(O)c2ccc(C)cc2)cc1 | -1 | 3 | 3 | 3 | 2
CCOc1ccc(/C=N/NC(=O)c2nnn(-c3nonc3N)c2CN(C)C2CCCCC2)cc1 | 3 | -12 | 6 | -2 | 1
CC(C)COCc1ccc(O)c2ncccc12 | 44* | 2 | 17 | 33 | -3
O=C1c2sc3nc4ccccc4n3c2C(=O)N1c1ccccc1Cl | 9 | -2 | 38* | 47 | -5
C=C1C(=O)C=C2CN(C(=O)c3ccccc3)[C@@](Cc3ccc(F)cc3)(C(=O)OC)[C@@H]12 | 76* | 37 | 88* | 100* | -10
COc1cc2nc(Cl)nc(N3CCN(C)CC3)c2cc1OC | . | 0 | . | . | -3
CC(=NNc1nc2ccccc2s1)c1ncccn1 | 57* | . | 54* | 40 | .
Nc1nc2ccccc2[nH]1 | 1 | -4 | -1 | 8 | -4
COc1ccccc1N(C(=O)CCl)c1cn(C(C)=O)c2ccccc12 | -8 | 19 | 2 | 8 | -3
O=S(=O)(c1ccc(Br)cc1Cl)N1CCN(CCO)CC1 | -15 | -7 | 3 | 10 | -1
CCOc1cc(CNC(C)(C)CO)cc(Br)c1OCc1ccc(Cl)cc1Cl | -21 | -20 | -6 | 50* | -7
COc1cc(OC)c(-c2c3cc(O)c(=O)cc-3oc3cc(O)c(O)cc23)cc1OC | 1 | 29 | 32 | 64* | -6
COC(=O)N/N=C/c1ccc(-c2cccc(Cl)c2)o1 | -4 | -20 | -2 | -2 | -1
CCc1ccc(OCc2nnc(SCC(=O)NC3CCCCC3)o2)cc1 | 11 | -4 | 9 | 14 | -1
N#Cc1c(N2CCN(C(=O)c3ccccc3)CC2)nc(-c2ccccc2)c2c1CCCC2 | 10 | 7 | 10 | 50* | 0
